# Data taken from ChEMBL document CHEMBL1154732, “A 4-aminoquinoline derivative that markedly sensitizes tumor cell killing by Akt inhibitors with a minimum cytotoxicity to non-cancer cells” (2010).
# Columns and labels:
# Assay type in all cases: functional
# [1] = tested on: MDA-MB-231; assay: Cytotoxicity against human MDA-MB-231 cells after 48 hrs by SRB assay in presence of 0.04 uM (E)-5-(benzo[d]thiazol-2-yl)-3-ethyl-2-(2-(methyl(phenyl)amino)vinyl)-1-phenyl-1H-benzo[d]imidazol-3-ium iodide; conditions: MDA-MB-231, 48 h
# Method in brief: (§1)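 Breast cancer cells were grown in RPMI 1640 with 10% FBS and 2 mM L-glutamine at 37 °C, 5% CO2, seeded at 5000–10,000/well and allowed 24 h before dosing. Compounds were given as seven serially diluted concentrations for 48 h, with any partner drug held constant, at ≤0.1% final DMSO. Cells were TCA-fixed, SRB-stained and read at 515–564 nm. GI50 came from a variable-slope sigmoidal fit of growth relative to time-zero and untreated wells; values are means of triplicates from ≥3 experiments.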
# [2] = tested on: MDA-MB-231; assay: Cytotoxicity against human MDA-MB-231 cells after 48 hrs by SRB assay in presence of 0.5 uM 2-morpholino-8-phenyl-4H-chromen-4-one; conditions: MDA-MB-231, 48 h; method in brief: as §1
# [3] = Cytotoxicity against human 184B5 cells after 48 hrs by SRB assay in presence of 0.4 uM 1-(1-(4-(7-phenyl-1H-imidazo[4,5-g]quinoxalin-6-yl)benzyl)piperidin-4-yl)-1H-benzo[d]imidazol-2(3H)-one
# Method in brief: (§2)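 184B5 immortalized breast epithelial cells were grown in mammary epithelial basal medium with MEGM supplements at 37 °C, 5% CO2. Cells (5000–10,000/well) were preincubated 24 h, then exposed to seven concentrations for 48 h, with the listed partner drug fixed at its stated level. Cells were TCA-fixed, SRB-stained and read at 515–564 nm. Final DMSO was ≤0.1%.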
# [4] = tested on: MDA-MB-468; assay: Cytotoxicity against human MDA-MB-468 cells after 48 hrs by SRB assay; conditions: MDA-MB-468, 48 h; method in brief: as §1
# [5] = tested on: MDA-MB-468; assay: Cytotoxicity against human MDA-MB-468 cells after 48 hrs by SRB assay in presence of 0.5 uM 2-morpholino-8-phenyl-4H-chromen-4-one; conditions: MDA-MB-468, 48 h; method in brief: as §1
# [6] = tested on: MDA-MB-231; assay: Cytotoxicity against human MDA-MB-231 cells after 48 hrs by SRB assay in presence of 3.5 uM 4-(2-chloro-10H-phenoxazin-10-yl)-N,N-diethylbutan-1-amine hydrochloride; conditions: MDA-MB-231, 48 h; method in brief: as §1
# [7] = tested on: MDA-MB-231; assay: Cytotoxicity against human MDA-MB-231 cells after 48 hrs by SRB assay in presence of 0.4 uM 1-(1-(4-(7-phenyl-1H-imidazo[4,5-g]quinoxalin-6-yl)benzyl)piperidin-4-yl)-1H-benzo[d]imidazol-2(3H)-one; method in brief: as §1
# [8] = tested on: MDA-MB-468; assay: Cytotoxicity against human MDA-MB-468 cells after 48 hrs by SRB assay in presence of 3.5 uM 4-(2-chloro-10H-phenoxazin-10-yl)-N,N-diethylbutan-1-amine hydrochloride; conditions: MDA-MB-468, 48 h; method in brief: as §1
# [9] = tested on: MCF7; assay: Cytotoxicity against human MCF7 cells after 48 hrs by SRB assay; conditions: MCF7, 48 h; method in brief: as §1
# [10] = tested on: MCF7; assay: Cytotoxicity against human MCF7 cells after 48 hrs by SRB assay in presence of 0.04 uM (E)-5-(benzo[d]thiazol-2-yl)-3-ethyl-2-(2-(methyl(phenyl)amino)vinyl)-1-phenyl-1H-benzo[d]imidazol-3-ium iodide; conditions: MCF7, 48 h; method in brief: as §1
# [11] = tested on: MDA-MB-468; assay: Cytotoxicity against human MDA-MB-468 cells after 48 hrs by SRB assay in presence of 0.4 uM 1-(1-(4-(7-phenyl-1H-imidazo[4,5-g]quinoxalin-6-yl)benzyl)piperidin-4-yl)-1H-benzo[d]imidazol-2(3H)-one; method in brief: as §1
# [12] = tested on: MDA-MB-468; assay: Cytotoxicity against human MDA-MB-468 cells after 48 hrs by SRB assay in presence of 0.04 uM (E)-5-(benzo[d]thiazol-2-yl)-3-ethyl-2-(2-(methyl(phenyl)amino)vinyl)-1-phenyl-1H-benzo[d]imidazol-3-ium iodide; conditions: MDA-MB-468, 48 h; method in brief: as §1
# [13] = tested on: MDA-MB-231; assay: Cytotoxicity against human MDA-MB-231 cells after 48 hrs by SRB assay; conditions: MDA-MB-231, 48 h; method in brief: as §1
# [14] = tested on: MCF7; assay: Cytotoxicity against human MCF7 cells after 48 hrs by SRB assay in presence of 3.5 uM 4-(2-chloro-10H-phenoxazin-10-yl)-N,N-diethylbutan-1-amine hydrochloride; conditions: MCF7, 48 h; method in brief: as §1
# [15] = Cytotoxicity against human 184B5 cells after 48 hrs by SRB assay; conditions: 184B5, 48 h; method in brief: as §2
# [16] = Cytotoxicity against human 184B5 cells after 48 hrs by SRB assay in presence of 0.04 uM (E)-5-(benzo[d]thiazol-2-yl)-3-ethyl-2-(2-(methyl(phenyl)amino)vinyl)-1-phenyl-1H-benzo[d]imidazol-3-ium iodide; conditions: 184B5, 48 h; method in brief: as §2
# [17] = tested on: MCF7; assay: Cytotoxicity against human MCF7 cells after 48 hrs by SRB assay in presence of 0.4 uM 1-(1-(4-(7-phenyl-1H-imidazo[4,5-g]quinoxalin-6-yl)benzyl)piperidin-4-yl)-1H-benzo[d]imidazol-2(3H)-one; method in brief: as §1
# [18] = tested on: MCF7; assay: Cytotoxicity against human MCF7 cells after 48 hrs by SRB assay in presence of 0.5 uM 2-morpholino-8-phenyl-4H-chromen-4-one; conditions: MCF7, 48 h; method in brief: as §1
# [19] = Cytotoxicity against human 184B5 cells after 48 hrs by SRB assay in presence of 0.5 uM 2-morpholino-8-phenyl-4H-chromen-4-one; conditions: 184B5, 48 h; method in brief: as §2
# [20] = Cytotoxicity against human 184B5 cells after 48 hrs by SRB assay in presence of 3.5 uM 4-(2-chloro-10H-phenoxazin-10-yl)-N,N-diethylbutan-1-amine hydrochloride; conditions: 184B5, 48 h; method in brief: as §2
SMILES,GI50 [1],GI50 [2],GI50 [3],GI50 [4],GI50 [5],GI50 [6],GI50 [7],GI50 [8],GI50 [9],GI50 [10],GI50 [11],GI50 [12],GI50 [13],GI50 [14],GI50 [15],GI50 [16],GI50 [17],GI50 [18],GI50 [19],GI50 [20]
CCCCNc1ccnc2cc(Cl)ccc12,12.3 µM,11.3 µM,16.6 µM,6.02 µM,7.42 µM,6.5 µM,8.8 µM,4.3 µM,8.45 µM,10.2 µM,7.09 µM,3.95 µM,15.9 µM,11.4 µM,18.4 µM,> 20 µM,5.6 µM,9.55 µM,> 20 µM,19.4 µM
CN(C)CCNc1ccnc2cc(F)ccc12,2.5 µM,9.45 µM,> 20 µM,8.73 µM,7.62 µM,2 µM,1.94 µM,4.61 µM,3.42 µM,2.56 µM,4.95 µM,4.87 µM,7.08 µM,3.26 µM,40.4 µM,> 20 µM,1.73 µM,2.64 µM,> 20 µM,> 20 µM
COc1ccc2c(NCCN(C)C)ccnc2c1,4.49 µM,9.45 µM,> 20 µM,4.8 µM,7.62 µM,1.24 µM,0.74 µM,5.66 µM,3.89 µM,3.54 µM,5.91 µM,5.85 µM,,3.66 µM,44.6 µM,> 20 µM,1.82 µM,2.65 µM,> 20 µM,> 20 µM
CCCCNc1ccnc2cc(F)ccc12,7.25 µM,12.3 µM,14.9 µM,1.41 µM,3.5 µM,3.74 µM,5.63 µM,1.44 µM,1.98 µM,5.78 µM,2.09 µM,2.69 µM,6.32 µM,3.7 µM,18.7 µM,12.4 µM,1.63 µM,3.17 µM,12.5 µM,8.19 µM
CN(C)CCNc1ccnc2cc(Cl)ccc12,5.66 µM,9.88 µM,> 20 µM,13.3 µM,19.3 µM,0.74 µM,2.87 µM,3.24 µM,15.4 µM,4.96 µM,6.5 µM,3.43 µM,8.59 µM,7.37 µM,44.5 µM,> 20 µM,3.32 µM,7.54 µM,> 20 µM,> 20 µM
CCN(CC)CCCC(C)Nc1ccnc2cc(Cl)ccc12 (stereo unspecified) [CHLOROQUINE PHOSPHATE],8.33 µM,18.8 µM,> 20 µM,,9.14 µM,6.08 µM,12.6 µM,2.81 µM,,7.54 µM,6.83 µM,6.53 µM,,11.8 µM,76.1 µM,> 20 µM,5.51 µM,7.71 µM,> 20 µM,> 20 µM
